Assay results reported in ChEMBL document CHEMBL4028872, “Structure-Activity Relationship, Pharmacological Characterization, and Molecular Modeling of Noncompetitive Inhibitors of the Betaine/γ-Aminobutyric Acid Transporter 1 (BGT1)” (J Med Chem, 2017).
The source made the active and inactive calls. The calls are words filed in the database; no cut-off is given here.

Tests used:
[1] = organism: Homo sapiens; experiment: Binding affinity to sigma receptor (unknown origin)
[2] = target: D(1A) dopamine receptor (Homo sapiens) (UniProt P21728); experiment: Displacement of [3H]SCH23390 from human Dopamine receptor D1 receptor expressed in HEKT cell membranes at 10 uM after 90 mins by scintillation counting method
D(1A) dopamine receptor (Homo sapiens), sequence (P21728 whole entry): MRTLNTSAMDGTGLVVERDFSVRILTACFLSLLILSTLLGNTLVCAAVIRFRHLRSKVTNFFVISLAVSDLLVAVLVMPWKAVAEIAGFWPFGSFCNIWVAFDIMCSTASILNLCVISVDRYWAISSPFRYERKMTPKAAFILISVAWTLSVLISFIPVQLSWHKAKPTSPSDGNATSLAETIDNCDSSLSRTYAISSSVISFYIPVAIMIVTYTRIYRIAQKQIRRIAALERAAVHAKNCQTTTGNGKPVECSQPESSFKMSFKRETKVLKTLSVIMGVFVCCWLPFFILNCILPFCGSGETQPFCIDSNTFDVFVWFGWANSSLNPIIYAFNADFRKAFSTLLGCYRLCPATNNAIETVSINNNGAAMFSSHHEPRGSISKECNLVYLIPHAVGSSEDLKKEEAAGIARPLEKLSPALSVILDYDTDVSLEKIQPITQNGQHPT

[3] = target: T1, Sodium- and chloride-dependent betaine transporter (Homo sapiens, UniProt P48065); experiment: Inhibition of human BGT1 expresses in tsA201 cells assessed as reduction in [3H]GABA uptake after 3 mins by scintillation counting method; assay type: cell-based
T1 sequence (P48065 whole entry): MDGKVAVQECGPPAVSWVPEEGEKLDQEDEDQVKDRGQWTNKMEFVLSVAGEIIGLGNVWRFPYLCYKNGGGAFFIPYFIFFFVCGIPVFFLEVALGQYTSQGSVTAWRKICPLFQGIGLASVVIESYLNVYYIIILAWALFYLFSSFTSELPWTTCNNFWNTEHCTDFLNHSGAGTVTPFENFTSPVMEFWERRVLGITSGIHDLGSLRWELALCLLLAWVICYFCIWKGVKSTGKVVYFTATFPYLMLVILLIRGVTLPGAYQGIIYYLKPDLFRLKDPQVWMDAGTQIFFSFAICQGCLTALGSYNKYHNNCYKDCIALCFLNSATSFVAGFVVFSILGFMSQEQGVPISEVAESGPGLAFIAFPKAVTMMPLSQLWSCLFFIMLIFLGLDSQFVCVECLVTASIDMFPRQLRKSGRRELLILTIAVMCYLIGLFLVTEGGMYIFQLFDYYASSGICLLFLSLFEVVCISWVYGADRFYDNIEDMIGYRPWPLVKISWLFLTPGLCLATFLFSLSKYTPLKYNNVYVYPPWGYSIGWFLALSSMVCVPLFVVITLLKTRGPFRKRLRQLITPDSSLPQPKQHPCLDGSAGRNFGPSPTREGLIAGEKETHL
Method in brief: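 tsA201 cells transiently transfected with wild-type or mutant human BGT1 (PolyFect) were plated about 24 h before assay. Three ice-cold washes followed, then scintillation counting.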

[4] = target: Sodium- and chloride-dependent betaine transporter (Homo sapiens, UniProt P48065, V336A); experiment: Inhibition of human BGT1 V336A mutant expressed in tsA201 cells assessed as reduction in [3H]GABA uptake after 3 mins by scintillation counting method; assay type: cell-based
Sodium- and chloride-dependent betaine transporter (Homo sapiens, UniProt P48065, V336A), sequence (P48065 whole entry V336A): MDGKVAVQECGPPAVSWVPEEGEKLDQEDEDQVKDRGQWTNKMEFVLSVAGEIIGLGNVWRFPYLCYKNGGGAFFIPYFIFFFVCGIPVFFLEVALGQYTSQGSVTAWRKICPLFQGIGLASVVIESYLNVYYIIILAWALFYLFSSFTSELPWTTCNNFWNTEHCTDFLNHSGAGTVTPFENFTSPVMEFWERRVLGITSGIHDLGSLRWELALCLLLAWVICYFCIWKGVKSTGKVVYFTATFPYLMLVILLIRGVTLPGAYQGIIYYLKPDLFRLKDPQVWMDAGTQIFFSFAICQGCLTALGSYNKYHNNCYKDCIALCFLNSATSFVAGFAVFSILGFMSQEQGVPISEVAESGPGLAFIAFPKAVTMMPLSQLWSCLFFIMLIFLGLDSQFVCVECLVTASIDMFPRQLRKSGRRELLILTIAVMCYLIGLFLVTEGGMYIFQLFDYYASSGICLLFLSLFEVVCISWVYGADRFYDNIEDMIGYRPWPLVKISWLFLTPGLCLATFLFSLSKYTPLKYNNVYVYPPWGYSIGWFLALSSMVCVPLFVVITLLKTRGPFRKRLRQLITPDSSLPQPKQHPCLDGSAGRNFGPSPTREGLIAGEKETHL
Method in brief: (§1)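 Site-directed mutant transporters transiently transfected (PolyFect) into tsA201 cells, plated and used about 24 h later. Cells were washed with HBSS containing 20 mM HEPES, 1 mM CaCl2 and 1 mM MgCl2, pH 7.4. IC50 was taken from variable-slope sigmoidal fits. Triplicates, at least three independent experiments.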

[5] = target: Sodium- and chloride-dependent betaine transporter (Homo sapiens, UniProt P48065, F367Y); experiment: Inhibition of human BGT1 F367Y mutant expressed in tsA201 cells assessed as reduction in [3H]GABA uptake after 3 mins by scintillation counting method; assay type: cell-based; method in brief: as §1
Sodium- and chloride-dependent betaine transporter (Homo sapiens, UniProt P48065, F367Y), sequence (P48065 whole entry F367Y): as the sequence (P48065 whole entry V336A) above, with A336V, F367Y counted along it

[6] = target: Sodium- and chloride-dependent betaine transporter (Homo sapiens, UniProt P48065, I386M); experiment: Inhibition of human BGT1 I386M mutant expressed in tsA201 cells assessed as reduction in [3H]GABA uptake after 3 mins by scintillation counting method; assay type: cell-based; method in brief: as §1
Sodium- and chloride-dependent betaine transporter (Homo sapiens, UniProt P48065, I386M), sequence (P48065 whole entry I386M): as the sequence (P48065 whole entry V336A) above, with A336V, I386M counted along it

[7] = target: Sodium- and chloride-dependent betaine transporter (Homo sapiens, UniProt P48065, A321M); experiment: Inhibition of human BGT1 A321M mutant expressed in tsA201 cells assessed as reduction in [3H]GABA uptake after 3 mins by scintillation counting method; assay type: cell-based; method in brief: as §1
Sodium- and chloride-dependent betaine transporter (Homo sapiens, UniProt P48065, A321M), sequence (P48065 whole entry A321M): as the sequence (P48065 whole entry V336A) above, with A321M, A336V counted along it

[8] = target: T2, Sodium- and chloride-dependent betaine transporter (Homo sapiens, UniProt P48065); experiment: Inhibition of human BGT1/human GAT3 chimera D expresses in tsA201 cells assessed as reduction in [3H]GABA uptake after 3 mins by scintillation counting method; assay type: cell-based
Method in brief: (§2)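 BGT1/GAT3 chimeric constructs transiently expressed in tsA201 cells. After about 24 h, cells were washed in HEPES-buffered HBSS (1 mM CaCl2, 1 mM MgCl2, pH 7.4). IC50 came from variable-slope sigmoidal regression. Triplicates, at least two independent experiments.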

[9] = target: Histamine H1 receptor (Homo sapiens) (UniProt P35367); experiment: Displacement of [3H]pyrilamine from human histamine H1 receptor expressed in HEK cell membranes at 10 uM after 90 mins by scintillation counting method
Histamine H1 receptor (Homo sapiens), sequence (P35367 whole entry): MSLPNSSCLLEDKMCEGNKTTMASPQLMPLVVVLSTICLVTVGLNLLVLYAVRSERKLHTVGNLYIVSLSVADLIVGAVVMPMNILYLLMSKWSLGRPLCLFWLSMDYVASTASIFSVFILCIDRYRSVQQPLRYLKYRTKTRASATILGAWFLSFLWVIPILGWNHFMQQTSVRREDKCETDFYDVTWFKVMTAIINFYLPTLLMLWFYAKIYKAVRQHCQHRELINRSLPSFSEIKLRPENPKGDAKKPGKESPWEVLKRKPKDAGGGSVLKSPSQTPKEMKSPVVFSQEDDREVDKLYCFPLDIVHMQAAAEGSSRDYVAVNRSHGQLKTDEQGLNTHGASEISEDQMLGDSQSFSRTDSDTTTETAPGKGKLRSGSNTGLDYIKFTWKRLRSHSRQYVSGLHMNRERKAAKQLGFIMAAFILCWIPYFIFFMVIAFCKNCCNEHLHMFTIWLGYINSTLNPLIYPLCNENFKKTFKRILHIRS

[10] = target: Sodium- and chloride-dependent betaine transporter (Homo sapiens, UniProt P48065, S353A); experiment: Inhibition of human BGT1 S353A mutant expressed in tsA201 cells assessed as reduction in [3H]GABA uptake after 3 mins by scintillation counting method; assay type: cell-based; method in brief: as §1
Sodium- and chloride-dependent betaine transporter (Homo sapiens, UniProt P48065, S353A), sequence (P48065 whole entry S353A): as the sequence (P48065 whole entry V336A) above, with A336V, S353A counted along it

[11] = target: Sodium- and chloride-dependent betaine transporter (Homo sapiens, UniProt P48065, S345A); experiment: Inhibition of human BGT1 S345A mutant expressed in tsA201 cells assessed as reduction in [3H]GABA uptake after 3 mins by scintillation counting method; assay type: cell-based; method in brief: as §1
Sodium- and chloride-dependent betaine transporter (Homo sapiens, UniProt P48065, S345A), sequence (P48065 whole entry S345A): as the sequence (P48065 whole entry V336A) above, with A336V, S345A counted along it

[12] = target: Sodium- and chloride-dependent betaine transporter (Homo sapiens, UniProt P48065, Q378P); experiment: Inhibition of human BGT1 Q378P mutant expressed in tsA201 cells assessed as reduction in [3H]GABA uptake after 3 mins by scintillation counting method; assay type: cell-based; method in brief: as §1
Sodium- and chloride-dependent betaine transporter (Homo sapiens, UniProt P48065, Q378P), sequence (P48065 whole entry Q378P): as the sequence (P48065 whole entry V336A) above, with A336V, Q378P counted along it

[13] = target: Sodium- and chloride-dependent betaine transporter (Homo sapiens, UniProt P48065, F324C); experiment: Inhibition of human BGT1 F324C mutant expressed in tsA201 cells assessed as reduction in [3H]GABA uptake after 3 mins by scintillation counting method; assay type: cell-based; method in brief: as §1
Sodium- and chloride-dependent betaine transporter (Homo sapiens, UniProt P48065, F324C), sequence (P48065 whole entry F324C): as the sequence (P48065 whole entry V336A) above, with F324C, A336V counted along it

[14] = target: Sodium- and chloride-dependent betaine transporter (Homo sapiens, UniProt P48065, A328G); experiment: Inhibition of human BGT1 A328G mutant expressed in tsA201 cells assessed as reduction in [3H]GABA uptake after 3 mins by scintillation counting method; assay type: cell-based; method in brief: as §1
Sodium- and chloride-dependent betaine transporter (Homo sapiens, UniProt P48065, A328G), sequence (P48065 whole entry A328G): as the sequence (P48065 whole entry V336A) above, with A328G, A336V counted along it

[15] = target: Sodium- and chloride-dependent betaine transporter (Homo sapiens, UniProt P48065, Q346Y); experiment: Inhibition of human BGT1 Q346Y mutant expressed in tsA201 cells assessed as reduction in [3H]GABA uptake after 3 mins by scintillation counting method; assay type: cell-based; method in brief: as §1
Sodium- and chloride-dependent betaine transporter (Homo sapiens, UniProt P48065, Q346Y), sequence (P48065 whole entry Q346Y): as the sequence (P48065 whole entry V336A) above, with A336V, Q346Y counted along it

[16] = target: Sodium- and chloride-dependent betaine transporter (Homo sapiens, UniProt P48065, K310N); experiment: Inhibition of human BGT1 K310N mutant expressed in tsA201 cells assessed as reduction in [3H]GABA uptake after 3 mins by scintillation counting method; assay type: cell-based; method in brief: as §1
Sodium- and chloride-dependent betaine transporter (Homo sapiens, UniProt P48065, K310N), sequence (P48065 whole entry K310N): as the sequence (P48065 whole entry V336A) above, with K310N, A336V counted along it

[17] = target: Sodium- and chloride-dependent betaine transporter (Homo sapiens, UniProt P48065, I340V); experiment: Inhibition of human BGT1 I340V mutant expressed in tsA201 cells assessed as reduction in [3H]GABA uptake after 3 mins by scintillation counting method; assay type: cell-based; method in brief: as §1
Sodium- and chloride-dependent betaine transporter (Homo sapiens, UniProt P48065, I340V), sequence (P48065 whole entry I340V): as the sequence (P48065 whole entry V336A) above, with A336V, I340V counted along it

[18] = target: Sodium- and chloride-dependent betaine transporter (Homo sapiens, UniProt P48065, S381A); experiment: Inhibition of human BGT1 S381A mutant expressed in tsA201 cells assessed as reduction in [3H]GABA uptake after 3 mins by scintillation counting method; assay type: cell-based; method in brief: as §1
Sodium- and chloride-dependent betaine transporter (Homo sapiens, UniProt P48065, S381A), sequence (P48065 whole entry S381A): as the sequence (P48065 whole entry V336A) above, with A336V, S381A counted along it

[19] = target: T2, Sodium- and chloride-dependent betaine transporter; experiment: Inhibition of human BGT1/human GAT3 chimera C expresses in tsA201 cells assessed as reduction in [3H]GABA uptake after 3 mins by scintillation counting method; assay type: cell-based; method in brief: as §2

In the case of O=C(NC1CCN(Cc2ccccc2)CC1)c1ccc(Cl)nc1Cl, the Activity [1] is reported as “Active”, the inhibition [2] is reported as “inactive” and the IC50 ([3]; read-out: IC50) is reported as 44 µM. For the same compound, the IC50 ([3]; read-out: pIC50 (converted)) was 40.7 µM.
Compound O=C(NC1CCN(Cc2ccccc2)CC1)c1ccc(Cl)cc1Cl has an IC50 ([4]; read-out: IC50) of 2 µM, an IC50 ([4]; read-out: pIC50 (converted)) of 1.66 µM and an IC50 ([5]; read-out: IC50) of 5 µM. The IC50 ([5]; read-out: pIC50 (converted)) was 6.03 µM, the IC50 [6] was 7 µM and the IC50 [7] was 5 µM. The IC50 [8] was 2 µM, the pIC50 [8] was 5.79 and the inhibition [9] was “Active”. For the same compound, the IC50 [10] was 17 µM, the IC50 [11] was 21 µM and the IC50 [12] was 14 µM. For the same compound, the IC50 [13] was 6 µM, the IC50 [14] was 7 µM and the IC50 [15] was 14 µM. The IC50 [16] was 10 µM, the IC50 ([17]; read-out: IC50) was 8 µM and the IC50 ([17]; read-out: pIC50 (converted)) was 5.89 µM. For the same compound, the inhibition [2] was “Active”, the IC50 [18] was 13 µM and the IC50 ([3]; read-out: IC50) was 18 µM. The IC50 [19] was 58 µM and the pIC50 [19] was 4.6.
